Measured values: ChEMBL document CHEMBL3091418, “Discovery of a novel activator of 5-lipoxygenase from an anacardic acid derived compound collection” (Bioorg Med Chem, 2013)
Active and inactive are the calls of the source. No cut-off for these calls is given here.

Columns and labels:
[1] = molecular target: T1, Prostaglandin G/H synthase 2 (Homo sapiens) (UniProt P35354); assay: Inhibition of human COX2 using arachidonic acid as substrate assessed as formation of TMPD at 50 uM incubated for 5 mins prior to substrate addition measured after 5 mins by spectrophotometry
T1 sequence (whole entry): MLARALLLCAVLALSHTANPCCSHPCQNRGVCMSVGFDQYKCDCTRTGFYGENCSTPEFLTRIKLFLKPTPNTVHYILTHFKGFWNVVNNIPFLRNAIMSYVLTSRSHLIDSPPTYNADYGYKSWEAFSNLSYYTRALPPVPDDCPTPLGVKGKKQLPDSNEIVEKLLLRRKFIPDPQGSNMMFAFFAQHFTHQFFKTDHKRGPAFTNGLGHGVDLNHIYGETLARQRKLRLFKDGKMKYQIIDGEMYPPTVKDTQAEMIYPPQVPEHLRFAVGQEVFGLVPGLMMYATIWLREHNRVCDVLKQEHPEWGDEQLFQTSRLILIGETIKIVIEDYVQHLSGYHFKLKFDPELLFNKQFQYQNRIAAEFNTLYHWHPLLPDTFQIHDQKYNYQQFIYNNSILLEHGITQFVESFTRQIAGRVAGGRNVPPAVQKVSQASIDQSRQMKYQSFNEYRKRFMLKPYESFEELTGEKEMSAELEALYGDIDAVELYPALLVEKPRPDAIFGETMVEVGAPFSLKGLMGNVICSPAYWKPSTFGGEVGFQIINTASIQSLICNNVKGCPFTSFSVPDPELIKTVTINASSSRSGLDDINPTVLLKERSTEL
Procedure, shortened: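 Human recombinant COX-2 (1:1000) in 0.1 M Tris pH 8.0 with hematin, pre-incubated 5 min at room temperature with 50 μM compound. TMPD and arachidonic acid then added and incubated 5 min at room temperature. Oxidized TMPD read at 550 nm. Controls: DMSO (100%) and no arachidonic acid. Triplicate, mean ± SD.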

[2] = molecular target: T2, Polyunsaturated fatty acid 5-lipoxygenase (Homo sapiens) (UniProt P09917); assay: Inhibition of human 5-LOX using lionleic acid as substrate assessed as formation of 13-HPOD at 50 uM incubated for 10 mins prior to substrate addition measured after 10 secs by UV absorbance assay
T2 sequence (whole entry): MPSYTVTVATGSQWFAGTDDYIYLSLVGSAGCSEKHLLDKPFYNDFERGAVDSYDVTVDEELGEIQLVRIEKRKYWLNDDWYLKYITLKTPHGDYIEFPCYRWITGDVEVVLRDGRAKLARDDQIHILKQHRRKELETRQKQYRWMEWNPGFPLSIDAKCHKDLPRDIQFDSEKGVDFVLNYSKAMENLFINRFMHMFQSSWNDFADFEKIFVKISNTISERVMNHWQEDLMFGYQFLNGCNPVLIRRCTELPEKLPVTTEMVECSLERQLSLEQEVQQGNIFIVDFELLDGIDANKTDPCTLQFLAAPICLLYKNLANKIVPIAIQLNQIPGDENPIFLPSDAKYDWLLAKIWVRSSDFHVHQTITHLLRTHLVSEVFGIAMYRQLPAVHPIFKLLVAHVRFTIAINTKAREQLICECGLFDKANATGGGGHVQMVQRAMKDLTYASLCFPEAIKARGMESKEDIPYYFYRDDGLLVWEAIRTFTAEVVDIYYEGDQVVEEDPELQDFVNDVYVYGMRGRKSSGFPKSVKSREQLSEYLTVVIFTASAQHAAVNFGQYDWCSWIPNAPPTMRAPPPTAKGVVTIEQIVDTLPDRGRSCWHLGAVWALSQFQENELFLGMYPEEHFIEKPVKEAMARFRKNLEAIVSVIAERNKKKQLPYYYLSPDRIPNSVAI
Procedure, shortened: (§1)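 Recombinant human 5-LOX (1:4000 dilution) in 50 mM Tris pH 7.5 with 2 mM EDTA, 2 mM CaCl2 and ATP, pre-incubated 10 min at room temperature with 50 μM compound (DMSO stock diluted in buffer). Linoleic acid (100 μM final) then added. Conjugated-diene HPOD formation read at 234 nm over 20 min, starting after 10 s mixing. Activity given relative to DMSO control (100%) and no-enzyme blank (0%). Triplicate.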

[3] = molecular target: T2, Polyunsaturated fatty acid 5-lipoxygenase (Homo sapiens); assay: Modulation of human 5-LOX using arachidonic acid as substrate at 50 uM
Procedure, shortened: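 Human 5-LOX in Tris pH 7.5 buffer with EDTA and CaCl2, pre-incubated 10 min with 50 μM compound. Substrate was arachidonic acid, 100 μM final. Residual activity measured by UV absorbance of conjugated diene product, relative to an uninhibited control.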

[4] = molecular target: T2, Polyunsaturated fatty acid 5-lipoxygenase (Homo sapiens); assay: Modulation of human 5-LOX using linoleic acid as substrate at 50 uM; procedure, shortened: as §1
[5] = molecular target: T3, Polyunsaturated fatty acid 5-lipoxygenase (Homo sapiens, UniProt P09917); assay: Binding affinity to human 5-LOX-linoleic acid complex
T3 sequence (P09917 whole entry): T2 sequence (whole entry)
Procedure, shortened: (§2)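 Human 5-LOX in 50 mM Tris pH 7.5 with 2 mM EDTA and 2 mM CaCl2, pre-incubated 10 min at room temperature with the modulator at fixed 0–50 μM. Linoleic acid was varied 37.5–300 μM with ATP at 100 μM. Initial rates came from the 234 nm diene absorbance, in triplicate. Dissociation constants for free and substrate-bound enzyme were derived by Lineweaver-Burk slope/intercept re-plots.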

[6] = molecular target: T3, Polyunsaturated fatty acid 5-lipoxygenase; assay: Binding affinity to human 5-LOX using linoleic acid as substrate; procedure, shortened: as §2
[7] = Critical micelle concentration of the compound in 50 mM Tris buffer containing 2 mM EDTA, 2 mM CaCl2 at pH 7.5 at 19 degC; type: ADME
Procedure, shortened: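 Surface tension measured across a range of compound concentrations in the 5-LOX assay buffer at room temperature (19 °C) and plotted against log concentration. The CMC was read from this plot.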

[8] = Critical micelle concentration of the compound in 50 mM Tris buffer with 2 mM EDTA and 2 mM CaCl2 at pH 7.5 at 19 degC
[9] = molecular target: T2, Polyunsaturated fatty acid 5-lipoxygenase (Homo sapiens); assay: Binding affinity to human 5-LOX-linoleic acid complex by Lineweaver-Burk plot analysis
[10] = molecular target: T2, Polyunsaturated fatty acid 5-lipoxygenase (Homo sapiens); assay: Binding affinity to human 5-LOX using linoleic acid as substrate by Lineweaver-Burk plot analysis
[11] = molecular target: T2, Polyunsaturated fatty acid 5-lipoxygenase (Homo sapiens); assay: Binding affinity to human 5-LOX-linoleic acid complex at <10 uM by Lineweaver-Burk plot analysis relative to human 5-LOX
[12] = molecular target: T2, Polyunsaturated fatty acid 5-lipoxygenase (Homo sapiens); assay: Non-essential mixed type activation of human 5-LOX assessed as increase in Vmax (app) at 12.5 to 25 uM by Michaelis-Menten/ Lineweaver-Burk plot analysis in presence of linoleic acid
Procedure, shortened: (§3)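 Human 5-LOX, conjugated diene read at 234 nm (ε = 25000 M−1cm−1). ATP fixed at 100 μM, linoleic acid varied over 37.5–300 μM, activator at 0, 12.5 or 25 μM. Km(app) and Vmax(app) taken from Michaelis-Menten and Lineweaver-Burk plots. Triplicate, mean ± SD.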

[13] = molecular target: T2, Polyunsaturated fatty acid 5-lipoxygenase (Homo sapiens); assay: Non-essential mixed type activation of human 5-LOX assessed as decrease in Km (app) at 12.5 to 25 uM by Michaelis-Menten/ Lineweaver-Burk plot analysis in presence of lonoleic acid; procedure, shortened: as §3
[14] = molecular target: T2, Polyunsaturated fatty acid 5-lipoxygenase (Homo sapiens); assay: Non-competitive activation of human 5-LOX using linoleic acid as substrate assessed as increase in Vmax (app) at 12.5 to 25 uM by Lineweaver-Burk plot analysis in presence of ATP
Procedure, shortened: (§4)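 Human 5-LOX, UV assay at 234 nm as in screening. Initial velocities measured with ATP varied over 12.5–200 μM, linoleic acid fixed at 100 μM, and activator at 0, 12.5 or 25 μM. Vmax(app) and Km(app) obtained from Michaelis-Menten and Lineweaver-Burk plots. Triplicate.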

[15] = molecular target: T2, Polyunsaturated fatty acid 5-lipoxygenase (Homo sapiens); assay: Non-competitive activation of human 5-LOX using linoleic acid as substrate assessed as increase in Vmax (app) at 12.5 to 25 uM by Michaelis-Menten equation analysis in presence of ATP; procedure, shortened: as §4
[16] = molecular target: T2, Polyunsaturated fatty acid 5-lipoxygenase (Homo sapiens); assay: Activation of human 5-LOX using lionleic acid as substrate assessed as formation of 13-HPOD incubated for 10 mins prior to substrate addition measured after 10 secs by UV absorbance assay; procedure, shortened: as §1
[17] = molecular target: T2, Polyunsaturated fatty acid 5-lipoxygenase (Homo sapiens); assay: Activation of human 5-LOX using lionleic acid as substrate assessed as formation of 13-HPOD at 50 uM incubated for 10 mins prior to substrate addition measured after 10 secs by UV absorbance assay; procedure, shortened: as §1

For `CCCCCc1cccc(O)c1C(=O)O`, the inhibition [1] was under 50% and the inhibition [2] was “Active”.

`CCCCCCCCCOc1cccc(COc2cccc(O)c2C(=O)O)c1` gave an inhibition [1] of under 50%.

With `CC(C)CCCC(C)CCOc1ccc(COc2cccc(O)c2C(=O)[O-])cc1.[K+]` (configuration not stated) the Activity [3] was “inactive”, the Activity [4] was “Active” and the Ki [5] was 140 µM. The Ki [6] was 70.3 µM, the CMC [7] was 395 µM and the inhibition [1] was under 50%. The inhibition [2] was 50%.

With `CCCCC/C=C\C/C=C\CCCCCCCC(=O)O` [LINOLEIC ACID] the CMC [8] was 185 µM.

With `Oc1ccccc1-c1nc2ccccc2o1` the inhibition [1] was 50% and the inhibition [2] was “inactive”.

With `CCCCCCCCCCCCCCCc1cccc(O)c1C(=O)O` the inhibition [1] was under 50% and the inhibition [2] was “Active”.

With `CCCCCOc1ccc(COc2cccc(O)c2C(=O)[O-])cc1.[K+]` the Activity [3] was “inactive”, the Activity [4] was “Active” and the Ka [9] was 380 nM. For the same compound, the Ka [10] was 8.65 µM, the fold change (FC) [11] was 50 and the Activity [12] was “Active”. For the same compound, the Activity [13] was “Active”, the Activity [14] was “Active” and the Activity [15] was “Active”. For the same compound, the Activity [16] was “Dose-dependent effect”, the CMC [7] was 628 µM and the Activity [17] was “Active”. The inhibition [1] was under 50%.

`CCCCCCCc1ccc(CCc2cccc(O)c2C(=O)O)cc1` gave an inhibition [1] of under 50%.

With `CCCCCCCCCCCCCCCc1cc(O)cc(O)c1C(=O)O` the inhibition [1] was under 50% and the inhibition [2] was “Active”.

Work on `CCCCCCCOc1cccc(COc2cccc(O)c2C(=O)O)c1` yielded an inhibition [1] of under 50%.

Work on `CCCCCCCCCCCCCCOc1cccc(O)c1C(=O)O` yielded an inhibition [1] of under 50%.

In the case of `CCCCCCCCCOc1ccc(COc2cccc(O)c2C(=O)O)cc1`, the inhibition [1] is reported as under 50% and the inhibition [2] is reported as “inactive”.

With `CCCCCCCCCCc1cccc(O)c1C(=O)O` the inhibition [1] was under 50% and the inhibition [2] was “Active”.

With `CCCCCCCCCOc1cccc(O)c1C(=O)O` the inhibition [1] was under 50%.

Compound `CCCCCCCc1ccc(CCc2cc(O)cc(O)c2C(=O)O)cc1` has an inhibition [1] of under 50%.

Work on `CCCCCCCCCCc1ccc(CCc2cc(O)cc(O)c2C(=O)O)cc1` yielded an inhibition [1] of under 50%.

In the case of `CCCCCCCOc1ccc(COc2cccc(O)c2C(=O)O)cc1`, the inhibition [1] is reported as under 50% and the inhibition [2] is reported as “inactive”.
